Compound activity (PubChem BioAssay)
Redox H2O2 prof – compounds producing H2O2 with reducing agent – biochemical, NIH compound library profiling, artefact control for MLSCN library redox annotation, primary screen | DTT-dependent redox cycling H2O2, phenol red/HRP absorbance; 100% = 100 µM peroxide control, 0% = buffer | activation, % at 10 µM | 200,000 tested, 0.03% active | AID 878;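 active means activation of at least 50% relative to the plate's high and low controls in the primary single-dose screen; inactive means activation below 50%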;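 further: compound incubated with DTT at 0.8 mM final as the reducing agent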
GSH bead fluor – compound fluoresces at 488/530 nm on GSH beads. GSH beads flow cytometry, compound fluorescence 488/530 nm; stronger effect = higher value. AID 1776. 190,000 tested, 0.25% active. fluorescence (KMESF) at 10 µM; in the data active means fluorescence above about 89;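 further: glutathione beads carrying GST-tagged Bcl family fusion proteins plus one bare bead set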
ABCG2 block – human ABCG2 inhibition, ABCB1 as counter-screen | Q9UNQ0 | IgMXP3 cells, JC-1 efflux, flow cytometry | inhibition, % at 6.6 µM | 190,000 tested, 0.1% active | AID 1325;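 active means inhibition above 80%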
Target sequence (Q9UNQ0 whole entry, looked up): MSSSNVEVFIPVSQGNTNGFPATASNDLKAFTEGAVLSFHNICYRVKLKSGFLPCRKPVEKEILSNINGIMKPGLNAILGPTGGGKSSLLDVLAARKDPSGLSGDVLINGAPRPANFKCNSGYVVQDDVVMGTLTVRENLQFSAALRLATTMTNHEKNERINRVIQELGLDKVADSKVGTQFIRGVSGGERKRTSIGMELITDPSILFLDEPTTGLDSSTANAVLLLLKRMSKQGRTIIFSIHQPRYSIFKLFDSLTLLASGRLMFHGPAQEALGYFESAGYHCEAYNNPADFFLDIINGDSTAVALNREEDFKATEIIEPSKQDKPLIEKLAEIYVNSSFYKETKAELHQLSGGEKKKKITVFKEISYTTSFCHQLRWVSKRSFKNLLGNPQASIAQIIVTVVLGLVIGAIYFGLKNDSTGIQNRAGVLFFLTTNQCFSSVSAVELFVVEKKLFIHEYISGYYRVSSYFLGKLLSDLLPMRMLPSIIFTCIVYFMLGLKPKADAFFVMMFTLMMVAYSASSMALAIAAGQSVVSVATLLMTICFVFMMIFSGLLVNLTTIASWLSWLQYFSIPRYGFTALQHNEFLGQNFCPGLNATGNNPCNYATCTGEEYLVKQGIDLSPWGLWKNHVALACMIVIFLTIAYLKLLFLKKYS
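Read-out basis: Efflux inhibition in percent versus controls | Test system: ABCG2 IgMXP3 and barcoded ABCB1 CCRF-Adr cell mix | Quantity: 3 million cells/mL in well | Schedule: 10 min at 25 °C | Control set: Nicardipine as high control, DMSO as low control | Reagent: JC-1 as fluorescent efflux pump substrate | Signal: Flow cytometry of retained JC-1 fluorescence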
Avidin bead fluor – compound fluoresces at 488/530 nm on avidin beads; compound fluorescence 488/530 nm, flow cytometry; stronger effect = higher value; fluorescence (KMESF) at 10 µM; 220,000 tested, 0.38% active; AID 1775; in the data active means fluorescence above about 47
ABCB1 block – blocks JC-1 efflux by human ABCB1 transporter; P08183; inhibition, % at 6.6 µM; 190,000 tested, 0.067% active; CCRF-Adr cells, flow cytometry; AID 1326; in the data active means inhibition above about 40%;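 further: higher value means more JC-1 retained so stronger ABCB1 efflux block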
Of the large screens only hits and unclear results are named; the others gave an inactive call. Compounds with a hit are over-represented: about 0.72% of the library has one in this group of screens.

O=C(O)C1C2C=CC(C2)C1C(=O)N1CCOCC1 (stereo not given)	none
Cn1cccc1-c1nc2ccccc2[nH]1	none (no result: Redox H2O2 prof, GSH bead fluor, ABCG2 block, ABCB1 block)
Cc1cc2occ(CC(=O)O)c2cc1C	GSH bead fluor 234
CC(=O)c1ccc(NS(=O)(=O)c2ccccc2)cc1	Avidin bead fluor 49
CCOC(=O)c1cc(-c2cccnc2)nn1-c1ccccc1C	none
O=C(Nc1ccccc1)N1CCCC2CCCCC21 (stereo not given)	none
C=CCn1c(=O)c2c(nc3n2CCS3)n(C)c1=O	none
COc1ccc(-c2nnc(SCC(=O)Nc3cc(F)ccc3C)o2)cc1	Avidin bead fluor 116
O=C(N/N=C/c1ccccn1)c1ccc2nc[nH]c2c1	none (no result: Redox H2O2 prof, GSH bead fluor, ABCG2 block, ABCB1 block)
Cc1ccc(-c2nn[nH]n2)o1	Avidin bead fluor 81
Cc1cc(C)n2nc(C(=O)OCCOc3cccc(Br)c3)nc2n1	GSH bead fluor 253
COc1ccc(CN2CCN(c3ccc(F)cc3)CC2)c(OC)c1OC	Avidin bead fluor 67
Cc1ccc(N(CC(=O)NCCSc2ccccn2)S(=O)(=O)c2ccc(F)cc2)cc1	none
N/C(=N\OC(=O)c1ccco1)c1ccc(Cl)cc1	Avidin bead fluor 63
CC1(C)Cc2c(sc3c2c(=N)n(Cc2ccco2)c(=O)n3Cc2ccc(F)cc2)CO1	none
C=CCN1C(=O)C2(NNc3ccccc3O2)c2ccccc21 (stereo not given)	none
Cc1onc(-c2ccccc2)c1C(=O)OCC(=O)Nc1ccc2c(c1)OCO2	none
Nc1ccc(N2CCN(C(=O)c3cccs3)CC2)cc1	none
O=C(c1cccc(F)c1)N1CCN(C2CCCCC2)CC1	GSH bead fluor 269
CCC(C)NC(=O)CSc1nnc(-c2ccc(Cl)cc2)n1N (stereo not given)	none
O=C(Nc1ccccc1)N(CCCN1CCOCC1)Cc1cc2cc3c(cc2[nH]c1=O)OCCO3	none
Cc1cc(=O)oc2cc(OCc3nnc(-c4ccccc4Br)o3)ccc12	Avidin bead fluor 49
Cc1cc(NC(=O)CN2C(=O)c3ccccc3C2=O)no1	none (no result: Redox H2O2 prof, GSH bead fluor, ABCG2 block, ABCB1 block)
O=C1CCCCc2sc(Br)c([N+](=O)[O-])c2N1	none (no result: Redox H2O2 prof, GSH bead fluor, ABCG2 block, ABCB1 block)
CC(=O)N1CCC(N(C(=O)Nc2ccc(C)c(C)c2)C2CCCC2)CC1	Avidin bead fluor 47
CCCCCOC(=O)CSc1n[nH]c(=O)[nH]c1=O	GSH bead fluor 273
CC(=O)Oc1ccccc1N1C(=O)c2ccc(C(=O)O)cc2C1=O	none
N=c1c(C(=O)NCc2ccc(F)cc2)cc2c(=O)n3ccccc3nc2n1CC1CCCO1 (stereo not given)	Avidin bead fluor 90
COc1ccc2[nH]c(=O)c(CN(Cc3nnnn3Cc3ccc(F)cc3)CC3CCCO3)cc2c1 (stereo not given)	Avidin bead fluor 105
O=C1S/C(=C\c2ccc(N3CCOCC3)o2)C(=O)N1Cc1ccc(F)cc1	ABCG2 block 107
CCC(C)NS(=O)(=O)c1ccc(OCC(=O)NCc2cccnc2)cc1 (stereo not given)	GSH bead fluor 257
Cc1cc(=O)[nH]c(SCC(=O)Nc2cccc3ccccc23)c1C#N	Avidin bead fluor 132
CCOc1ccc(NC(=O)CCn2c(=O)[nH]c3ccsc3c2=O)cc1	none
CC1NC(=O)NC1CCCCC(=O)O (stereo not given)	GSH bead fluor 243
CC(=O)N1CCC(C(=O)Nc2ccccc2)(N(Cc2ccccc2)C(=O)c2cccnc2)CC1	GSH bead fluor 267
CCOC(=O)c1[nH]c(C)c(C(=O)Nc2ccc(C)c(Cl)c2)c1C	Avidin bead fluor 62
c1coc(-c2nnc(NC3=NCCC3)o2)c1	none
O=C(O)c1cc(-c2cccnc2)nn1-c1ccccn1	GSH bead fluor 260
CCOC(=O)/C(C#N)=N/Nc1c(C)n(C)n(-c2ccccc2)c1=O	none
O=C(O)c1ccc2c(c1)C(=O)N(N1C(=O)c3ccccc3C1=O)C2=O	GSH bead fluor 111
CCOc1ccc(/C=N/OCC(=O)NCc2ccc3c(c2)OCO3)cc1OC	none
c1ccc(Cn2c(CSc3nnnn3-c3ccccc3)nc3ccccc32)cc1	GSH bead fluor 237
CC(C)(C)c1ccc(C(=O)NNC(=O)c2cccc(Br)c2)cc1	Avidin bead fluor 65
N#CC(C(=O)OC1CCCCC1)c1nc2ccccc2nc1N1CCOCC1 (stereo not given)	Avidin bead fluor 110
CS(=O)(=O)N1CCN(c2cnn(-c3ccccc3)c(=O)c2Cl)CC1	Avidin bead fluor 90
COc1ccc(C2/C(=C(\O)c3ccc4c(c3)OCCO4)C(=O)C(=O)N2Cc2ccco2)c(OC)c1 (stereo not given)	GSH bead fluor 122
CN(C)C(=O)COC(=O)[C@H](Cc1ccccc1)NC(=O)c1ccco1	Avidin bead fluor 53
Cc1ccc(C(C)C)cc1NC(=O)Nc1ccc([N+](=O)[O-])cc1	none (no result: Redox H2O2 prof, GSH bead fluor, ABCG2 block, ABCB1 block)
COC(=O)c1ccccc1NC(=O)c1cnn2c(C)cc(C)nc12	none
Cc1ccc(-c2nn[nH]n2)cc1	none (no result: Avidin bead fluor)
CCOCCCNC(=O)CSc1ccccc1	Avidin bead fluor 51
COc1cc(/C=N/NC(=O)CSc2nc3ccccc3n2C)cc(OC)c1OC	none
O=C(O)/C=C/c1cnn(-c2ccccc2)c1	none
CCOc1ccc2ncc(C(=O)c3ccc(OC)cc3)c(N3CCN(CC)CC3)c2c1	GSH bead fluor 129, Avidin bead fluor 50
O=C(NC1CCCCC1)N1CCN(Cc2nc3ccccc3c(=O)[nH]2)CC1	none (no result: GSH bead fluor, ABCG2 block, Avidin bead fluor, ABCB1 block)
CCOC(=O)/C=C1\SCC(=O)N1Cc1nnc(-c2ccccc2Br)o1	Avidin bead fluor 50
Cc1cc(C)cc(OCC(=O)Nc2ccccc2N2CCCCC2)c1	Avidin bead fluor 69
CN(CCOc1ccccc1)S(=O)(=O)c1ccc2oc3ccccc3c2c1	Avidin bead fluor 60
Cc1ccc(/C(O)=C/C(=O)C(=O)NC23CC4CC(CC(C4)C2)C3)cc1	none (no result: Redox H2O2 prof, GSH bead fluor, ABCG2 block, ABCB1 block)
CCN(CC)CCCNC(=O)CSc1nc2c(c(C(F)(F)F)n1)CCc1ccccc1-2	Avidin bead fluor 64
O=C(NC1CCCC1)C1C2C=CC(C2)C1C(=O)N1CCOCC1 (stereo not given)	GSH bead fluor 272
Cn1c(=O)n(C)c2cc(S(=O)(=O)NCc3ccco3)ccc21	Avidin bead fluor 176
COc1ccc(C(=O)CSc2nn3c(=O)c(C(C)(C)C)nnc3s2)cc1	none
O=c1ccc2ccc(OCc3nnc(-c4ccccc4Br)o3)cc2o1	none
CCOC(=O)c1cnn2c1[nH]c(=O)c1ccccc12	Avidin bead fluor 96
O=C(Nc1cccnc1)c1ccc(Cl)c(S(=O)(=O)N2CCc3ccccc32)c1	Avidin bead fluor 62
Cc1nnc(NC2=NCCC2)o1	Avidin bead fluor 95
CCn1ncc(Br)c1C(=O)Nc1cc([N+](=O)[O-])ccc1C	none (no result: ABCB1 block)
COc1cc(NC(=O)CSc2nnc(C)s2)cc(OC)c1OC	none
